# According to ChEMBL document CHEMBL3286381 (J Med Chem, 2014):
# Active and inactive are the calls of the source. No cut-off for these calls is given here.
# How the values were obtained:
# [1] = biological target: T1, Ectonucleotide pyrophosphatase/phosphodiesterase family member 1 (Homo sapiens) (UniProt P22413); test: Inhibition of human NPP1 using ATP as substrate at 100 uM after 20 mins by reversed-phase HPLC analysis
# T1 sequence (whole entry): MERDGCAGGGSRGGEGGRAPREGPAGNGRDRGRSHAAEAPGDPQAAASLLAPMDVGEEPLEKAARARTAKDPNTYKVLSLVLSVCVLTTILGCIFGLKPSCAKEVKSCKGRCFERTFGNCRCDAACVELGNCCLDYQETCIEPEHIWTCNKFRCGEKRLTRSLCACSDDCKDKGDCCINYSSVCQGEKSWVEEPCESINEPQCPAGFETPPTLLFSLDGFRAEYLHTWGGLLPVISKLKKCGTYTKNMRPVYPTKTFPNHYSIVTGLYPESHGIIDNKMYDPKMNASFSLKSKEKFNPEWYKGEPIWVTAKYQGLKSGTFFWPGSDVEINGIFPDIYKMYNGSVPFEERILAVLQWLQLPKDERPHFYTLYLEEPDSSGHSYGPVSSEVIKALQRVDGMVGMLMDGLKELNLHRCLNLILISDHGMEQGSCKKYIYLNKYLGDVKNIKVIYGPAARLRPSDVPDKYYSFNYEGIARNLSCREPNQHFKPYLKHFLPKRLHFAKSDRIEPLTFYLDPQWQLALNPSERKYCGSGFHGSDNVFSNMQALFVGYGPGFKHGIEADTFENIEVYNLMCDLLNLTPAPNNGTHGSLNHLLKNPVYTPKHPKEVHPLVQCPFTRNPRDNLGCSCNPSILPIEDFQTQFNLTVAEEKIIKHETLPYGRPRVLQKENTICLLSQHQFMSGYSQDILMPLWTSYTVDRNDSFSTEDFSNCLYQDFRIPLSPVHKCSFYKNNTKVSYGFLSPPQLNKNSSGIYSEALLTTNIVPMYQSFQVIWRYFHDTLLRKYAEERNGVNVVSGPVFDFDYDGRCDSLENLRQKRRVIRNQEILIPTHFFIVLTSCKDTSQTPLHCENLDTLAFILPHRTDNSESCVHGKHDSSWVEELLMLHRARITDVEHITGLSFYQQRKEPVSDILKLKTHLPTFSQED
# [2] = biological target: T2, Ectonucleotide pyrophosphatase/phosphodiesterase family member 3 (Homo sapiens) (UniProt O14638); test: Inhibition of human NPP3 using pNP-TMP as substrate at 100 uM after 20 mins by reversed-phase HPLC analysis
# T2 sequence (whole entry): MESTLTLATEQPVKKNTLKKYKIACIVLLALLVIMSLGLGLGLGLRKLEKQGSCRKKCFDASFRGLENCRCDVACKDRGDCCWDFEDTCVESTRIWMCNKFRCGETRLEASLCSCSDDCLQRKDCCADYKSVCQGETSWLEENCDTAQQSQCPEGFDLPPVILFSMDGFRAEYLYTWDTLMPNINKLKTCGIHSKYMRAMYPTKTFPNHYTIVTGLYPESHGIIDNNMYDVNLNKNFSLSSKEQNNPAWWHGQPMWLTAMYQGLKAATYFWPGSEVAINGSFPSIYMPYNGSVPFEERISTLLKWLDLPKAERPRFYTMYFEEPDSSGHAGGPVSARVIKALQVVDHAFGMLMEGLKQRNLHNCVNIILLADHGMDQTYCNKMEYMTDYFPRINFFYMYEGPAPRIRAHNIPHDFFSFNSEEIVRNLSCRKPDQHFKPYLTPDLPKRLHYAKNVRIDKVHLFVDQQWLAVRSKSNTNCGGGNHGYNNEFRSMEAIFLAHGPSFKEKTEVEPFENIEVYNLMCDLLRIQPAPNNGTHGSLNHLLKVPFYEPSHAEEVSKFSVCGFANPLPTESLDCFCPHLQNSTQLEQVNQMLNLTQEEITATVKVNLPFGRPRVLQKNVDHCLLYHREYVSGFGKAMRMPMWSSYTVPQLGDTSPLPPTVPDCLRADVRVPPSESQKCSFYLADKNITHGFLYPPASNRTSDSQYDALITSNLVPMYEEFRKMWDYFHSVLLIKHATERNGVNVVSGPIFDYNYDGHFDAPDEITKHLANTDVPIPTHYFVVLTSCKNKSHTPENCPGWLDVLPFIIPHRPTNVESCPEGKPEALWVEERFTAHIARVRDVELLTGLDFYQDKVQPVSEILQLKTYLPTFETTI
# [3] = biological target: T3, Ectonucleoside triphosphate diphosphohydrolase 2 (Homo sapiens) (UniProt Q9Y5L3); test: Inhibition of human NTPDase-2 using ATP as substrate assessed as inorganic phosphate release at 100 uM after 15 mins relative to control
# T3 sequence (whole entry): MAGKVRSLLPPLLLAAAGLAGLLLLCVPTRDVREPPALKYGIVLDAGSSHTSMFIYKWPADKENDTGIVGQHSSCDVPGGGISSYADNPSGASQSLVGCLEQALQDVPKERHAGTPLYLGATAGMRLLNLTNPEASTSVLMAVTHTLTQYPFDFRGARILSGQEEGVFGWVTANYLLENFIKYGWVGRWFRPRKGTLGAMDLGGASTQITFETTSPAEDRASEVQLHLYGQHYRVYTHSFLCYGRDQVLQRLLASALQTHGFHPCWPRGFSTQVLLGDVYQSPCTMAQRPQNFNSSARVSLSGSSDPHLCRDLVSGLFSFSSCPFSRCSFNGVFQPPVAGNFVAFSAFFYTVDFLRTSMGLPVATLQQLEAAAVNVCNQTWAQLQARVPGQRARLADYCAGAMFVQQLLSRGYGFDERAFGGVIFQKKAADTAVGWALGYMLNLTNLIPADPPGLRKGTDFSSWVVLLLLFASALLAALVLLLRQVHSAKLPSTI
# How it was run: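 Protein extracts are from COS-7 cells transiently transfected with human NTPDase1, 2, 3 or 8. Extract is preincubated for 3 min at 37 °C in Tris–Ringer buffer (pH 7.3). […] Three experiments in triplicate.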
# [4] = biological target: T4, Ectonucleotide pyrophosphatase/phosphodiesterase family member 1 (Homo sapiens, UniProt P22413); test: Mixed type inhibition of human NPP1 using pNP-TMP as substrate after 20 mins by Dixon and Cornish-Bowden method
# T4 sequence (P22413 whole entry): T1 sequence (whole entry)
# How it was run: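 Human NPP1 (COS-7 lysate) is tested with pNP-TMP hydrolysis at 37 °C in pH 8.5 Tris buffer, reading p-nitrophenol at […]. Substrate is 25, 50 and 100 μM, and inhibitor is 0, 25, 50 and 100 μM. Inhibition type, Ki and Ki′ (EIS complex dissociation constant) come from Dixon and Cornish–Bowden plots of three independent experiments.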
# [5] = biological target: P2Y purinoceptor 1 (Homo sapiens) (UniProt P47900); test: Agonist activity at human P2Y1 receptor expressed in human 1321N1 cells assessed as increase of intracellular calcium level up to 10 uM after 30 mins using fura-2 AM by fluorescence assay; format: functional, cell-based
# P2Y purinoceptor 1 (Homo sapiens), sequence (P47900 whole entry): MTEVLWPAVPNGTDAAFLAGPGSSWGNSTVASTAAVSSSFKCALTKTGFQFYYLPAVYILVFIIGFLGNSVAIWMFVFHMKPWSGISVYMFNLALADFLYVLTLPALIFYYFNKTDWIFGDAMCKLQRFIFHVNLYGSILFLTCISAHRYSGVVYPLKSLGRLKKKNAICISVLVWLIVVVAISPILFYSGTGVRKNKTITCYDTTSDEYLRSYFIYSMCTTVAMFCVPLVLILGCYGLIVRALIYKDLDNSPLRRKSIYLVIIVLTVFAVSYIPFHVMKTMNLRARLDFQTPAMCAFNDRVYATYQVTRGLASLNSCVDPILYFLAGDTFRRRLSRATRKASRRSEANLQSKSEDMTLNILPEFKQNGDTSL
Structure (SMILES),inhibition [1],inhibition [2],inhibition [3],IC50 [4],Ki [4],Activity [5]
Nc1ncnc2c1ncn2[C@@H]1O[C@H](CO[P@@](O)(=S)OP(=O)(O)C(Cl)(Cl)P(=O)(O)O)[C@@H](O)[C@H]1O,Active,23%,9.9%,31.2 µM,15.2 µM,inactive
Nc1ncnc2c1ncn2[C@@H]1O[C@H](CO[P@](O)(=S)OP(=O)(O)CP(=O)(O)O)[C@@H](O)[C@H]1O,Active,23%,15.4%,16.3 µM,4.5 µM,inactive
Nc1ncnc2c1ncn2[C@@H]1O[C@H](CO[P@](O)(=S)OP(=O)(O)C(Cl)(Cl)P(=O)(O)O)[C@@H](O)[C@H]1O,Active,23%,11.2%,0.6 µM,0.685 µM,inactive
Nc1ncnc2c1ncn2[C@@H]1O[C@H](COP(=O)(O)CP(=O)(O)OP(O)(O)=S)[C@@H](O)[C@H]1O,Active,23%,16.3%,,,inactive
Nc1ncnc2c1ncn2[C@@H]1O[C@H](CO[P@@](O)(=S)OP(=O)(O)CP(=O)(O)O)[C@@H](O)[C@H]1O,Active,23%,12.7%,18.7 µM,1.3 µM,inactive
